Assay outcomes as filed in PubChem BioAssay.
CSC inhib – cancer stem cell inhibition | cancer stem cell-like cells viability, luminescence | inhibition, % at 7.5 µM | actives 1.1% (n = 300,000) | AID 2717; in the data active means inhibition above about 75%; tested in HMLE shEcad cells
HIF activator – HIF pathway transcriptional activation; U2OS HRE-luciferase reporter, luminescence; normalized: DMSO 0%, desferrioxamine 100%; activation, % at 7.5 µM (by protocol); actives 0.32% (n = 300,000);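 active means mean activation of at least 10% of the iron chelator positive control signal, with at least half of replicates also reaching 10%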
Beta cell apopt – beta cell apoptosis inhibition; INS-1E cytokine-induced death, ATP luminescence, 48 h; percent of positive-control rescue, neutral wells zero; protection from apoptosis, % (concentration not given with the values); actives 0.8% (n = 300,000);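 active means Every replicate reaches about 75%, or at least half do and their mean reaches it too, limit read from the data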;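 further: 0% = cytokine-treated negative control wells and 100% = positive control rescue; higher means more ATP so stronger rescue from cytokine killing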
PfHsp90 set2 – growth inhibition of yeast expressing Plasmodium Hsp90 | S. cerevisiae expressing PfHsp90, BacTiter-Glo ATP, 48 h; yeast lacking PDR1 and PDR3 efflux regulators | inhibition, % at 9.4 µM | actives 0.32% (n = 310,000) | AID 504621;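 active means every replicate shows inhibition above about 80%, whatever the replicate mean, limit read from the data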;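 further: 0% = DMSO neutral controls and 100% = 20 µM radicicol positive controls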
T cruzi repl – blocks replication of Trypanosoma cruzi; T. cruzi beta-gal in NIH3T3, luminescence, 90 h; inhibition, % (test concentration not listed); actives 1.4% (n = 300,000); AID 1885;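 active means mean inhibition across valid replicates above about 55%, limit read from the data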;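 further: signal also drops with host cell toxicity which is not excluded here; 0% = plate median of DMSO wells and 100% = zero luminescence signal; higher percent means less beta-gal luminescence so fewer parasites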
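System: mouse NIH/3T3 fibroblasts infected with β-gal-expressing T. cruzi Tulahuen C4 / Input: NIH/3T3 cells, 5,000 per well / Buffer or medium: Low-serum DMEM with 2% FBS / Probe or stimulus: 5000 reporter trypomastigotes per well / Schedule: ≥90 h infection period, 3 h prior cell attachment / Measured by: GalScreen luminescence, 60 min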
SKKanGAS inh – inhibitors of SKKanGAS S. pyogenes growth in kanamycin (SK-promoter or general growth effect); BacTiter-Glo, 6 h; inhibition, % at 7.5 µM; actives 1.3% (n = 300,000); AID 1662;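 active means mean replicate score, as percent of positive control median, at least 50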;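 further: strain carries kanamycin resistance gene driven by streptokinase promoter and grows in 40 µg/ml kanamycin; loss of luminescence reflects streptokinase promoter inhibition or plain growth inhibition; 0% = median of DMSO wells and 100% = positive control at its reference dose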
Starred values were filed as active, the others as inactive; ? = inconclusive; · = not tested or not shown. This is a sample that favours compounds with a hit; in the whole collection about 3.6% have one here.

SMILES	CSC inhib	HIF activator	Beta cell apopt	PfHsp90 set2	T cruzi repl	SKKanGAS inh
CC(C)(C)OC(=O)N(CCc1ccccc1)Cc1cccc(OCc2cccc(NC(=O)C3CCCC3)c2)c1	·	·	·	-14	·	·
CN(C)CCCNC(=O)/C=C/c1ccc2c(c1)OCO2	4	-1	-2	-37	45	-12
Cc1ccccc1C(=O)N1CCC(C(=O)Nc2nc3ccc(F)cc3s2)CC1	-7	1	·	-29	-10	-1
Cc1ccc(C)c(NS(=O)(=O)c2ccc(-c3cnc(C4CC4)o3)cc2)c1	75*	0	47	-13	22	4
COc1ccc(-c2nnc(NC(=O)c3ccc(F)cc3)o2)cc1	27	0	7	-113	46	91*
COc1ccc(-c2nnc(N3CCCCC3)c3ccccc23)cc1	5	0	7	-8	4	-7
O=C1NC(Cc2ccccc2)c2nc3ccccc3c(=O)n2-c2ccc(Cl)cc21 (centres undefined)	-13	·	-6	·	·	·
N#C/C(=C\c1c(Cl)cccc1Cl)c1nn(-c2ccccc2)c(-n2cccc2)c1C#N	64	0	26	-15	59*	6
CC12CCC(C(=O)N(CSC(=S)N/N=C\c3ccccc3O)C1=O)C2(C)C (centres undefined)	·	0	24	8	-45	108*
Cc1cc(C)cc(OCC(=O)NNC(=S)NC(=O)C2CC2)c1	-5	-1	8	?	-9	87*
Cn1c(=O)[nH]c(=O)c2c1nc(Br)n2CCCSc1nc2ccccc2o1	·	0	2	-7	63*	-10
O=C(N=Nc1c(O)[nH]c2ccc(Br)cc12)c1ccccc1-n1cccc1	80*	·	34	17	·	7
CC(C)(C)NC(=O)C1CCN(S(=O)(=O)c2cccc(C(F)(F)F)c2)CC1	4	0	2	-7	3	-1
Nc1ccc(N(c2ccccc2)c2ccc(N)cc2)cc1	90*	0	·	2	58*	10
C=CCn1cc(/C=C/c2cc[n+](C)cc2)c2ccccc21	26	2	80*	9	55*	-7
CCOC(=O)CSc1nc2sc3c(c2c(=O)n1-c1ccc(C)cc1)CCN(C)C3	-3	1	-5	6	49	9
O=C(O)c1ccc2cccnc2c1O	5	0	3	36	2	-10
Fc1ccc2cc(-c3ccsc3)ncc2c1	-8	·	-6	-15	·	·
Cc1ccc(NC(=O)CN(C)C(=O)C(C)OC(=O)c2ccccc2NCCO)cc1 (centres undefined)	-3	0	-3	-14	-6	-7
O=C(Nc1ccc(Nc2ccccc2)cc1)c1cccc(F)c1	75*	-6	7	-2	4	1
Cc1ccc2ccc3cccnc3c2n1	-10	2	86*	10	?	43
COc1cc(/C=N/O)cc(Br)c1OC	-12	0	0	7	-2	0
Cc1nc2ccccc2c2oc(C(=O)Nc3ccc4c(c3)OCCO4)cc12	-5	1	25	19	17	-3
O=C(NC1CC1)c1ccc(CN(c2ccccc2)S(=O)(=O)c2ccccc2)cc1	-3	0	·	-2	-5	11
COc1ccc(/C=C2\CN(Cc3ccccc3)C/C(=C\c3ccc(OC)cc3OC)C2=O)c(OC)c1	13	-1	9	3	81*	-2
Cc1ccc(O)c(NC2=C(Cl)C(=O)N(Cc3ccccc3)C2=O)c1	·	0	·	2	58*	-2
Cc1ccc(-c2nc3ccccc3[nH]2)cc1NC(=O)c1ccco1	-17	1	1	19	13	-3
CCOc1ccc(S(=O)(=O)N2CCN=C2c2ccccc2)cc1	117*	-1	5	8	-7	19
CCN(Cc1ccccc1)C(c1ccc(C(F)(F)F)cc1)c1nnnn1C(C)(C)C (centres undefined)	24	0	106*	-19	48	12
